Results of several laboratories.
Lines come from different studies, so protocols differ.
Target: Calcium/calmodulin-dependent protein kinase type II subunit beta (CAMK2B, Homo sapiens, UniProt Q13554)

SMILES	observed	action	technique	concentration	quantity	value
CCCCN(CCCC)C(=O)CN1C[C@@H](c2cc(OC)c3c(c2)OCO3)[C@H](C(=O)O)[C@H]1CC(C)(C)CCC	cell-free assay	–	competition with immobilised ligand	1 µM	remaining binding	100%
Cc1ccc(Nc2nccc(N(C)c3ccc4c(C)n(C)nc4c3)n2)cc1S(N)(=O)=O	enzyme activity	inhibitor	–	10 µM	inhibition	29%
CO[C@@H](C)c1c(Nc2ccc([C@H](N(C)C(=O)C3CCS(=O)(=O)CC3)C(F)(F)F)cc2)cnc2cc(Cl)nn12	cell-free assay	–	competition with immobilised ligand	1 µM	remaining binding	94%
Cc1cc(NC(=O)c2cccc3cc(-c4cccc5[nH]nc(N)c45)ccc23)ccc1F	enzyme activity	inhibitor	–	0.1 µM	activity vs control	94%
Oc1ccc(-c2nc(-c3ccncc3)c(-c3ccc(F)cc3)[nH]2)cc1	cell-free assay	–	–	0.5 µM	remaining signal	96.4%
Cc1cc(-n2nc(Cc3cc(F)cc(C(F)(F)F)c3)nc2C)ccc1C(N)=O	cell-free assay	–	competition with immobilised ligand	1 µM	remaining binding	100%
Cc1sc(C(=O)NC2COC2)cc1-n1cc(NC(=O)Nc2c(F)cccc2Cl)cn1	enzyme activity	inhibitor	–	10 µM	remaining activity	100%
Nc1ncnc2occ(-c3ccc(NC(=O)Nc4cc(C(F)(F)F)ccc4F)cc3)c12	enzyme activity	inhibitor	–	20 µM	remaining activity	95%
O=C1NC(=O)c2cc(Nc3ccc(F)cc3)c(Nc3ccc(F)cc3)cc21	cell-free assay	–	–	0.5 µM	remaining signal	98.7%
CNC(=O)c1cc(Oc2ccc(NC(=O)Nc3ccc(Cl)c(C(F)(F)F)c3)cc2)ccn1	enzyme activity	inhibitor	–	0.3 µM	inhibition	27%
Nc1c(C(=O)NCc2ccc(C(=O)NCCCC3CCCCC3)cc2)cnn1-c1ccccc1	cell-free assay	–	competition with immobilised ligand	0.1 µM	remaining binding	100%
CCCCNc1ncc2c(-c3ccc(F)cc3)nn(C[C@H]3CC[C@H](N)CC3)c2n1	target engagement in cells	inhibitor	chemoproteomics	20 mM	inhibition	29%
CCN(CC)CCNC(=O)c1c(C)[nH]c(/C=C2\C(=O)Nc3ccc(F)cc32)c1C	enzyme activity	inhibitor	–	0.3 µM	inhibition	57%
CS(=O)(=O)N1CCCC(NC(=O)[C@H](CCC2CCCCC2)NC(=O)c2ccc(CNc3ncnc4c3nnn4-c3ccccc3)cc2)C1 (stereo partly drawn)	cell-free assay	–	competition with immobilised ligand	0.1 µM	remaining binding	100%
Clc1ccc(Nc2nnc(Cc3ccncc3)c3ccccc23)cc1	cell-free assay	–	–	0.5 µM	remaining signal	109%
Cc1noc([C@H]2C[C@@H](c3ccc(C(F)(F)F)cc3)CN(C(=O)N3CCS(=O)(=O)C3)C2)n1	cell-free assay	–	competition with immobilised ligand	1 µM	remaining binding	100%
CN1CC(Oc2cnc(C#N)cc2-c2ccn3nc(NC(=O)C4CC4)cc3c2)C1	enzyme activity	inhibitor	–	1 µM	inhibition	-1%
C[S+]([O-])c1ccc(-c2nc(-c3ccncc3)c(-c3ccc(F)cc3)[nH]2)cc1 (stereo not drawn)	cell-free assay	–	–	0.5 µM	remaining signal	97.6%
CC/C(=N\NC(=O)NCc1cccc(O)c1)c1ccc(O)c(C)c1O	enzyme activity	inhibitor	–	0.1 µM	inhibition	-4%
Cc1ccc(C(=O)NCc2ccsc2)cc1C#Cc1cn(C(C)C)c2ncnc(N)c12	enzyme activity	inhibitor	–	1 µM	activity vs control	95%
O=C1NC(c2ccccn2)Sc2ccccc21 (stereo not drawn)	cell-free assay	–	competition with immobilised ligand	1 µM	remaining binding	100%
Cc1ccc(NC(=O)c2ccc(C)c(C(F)(F)F)c2)cc1C#Cc1nn(C2CCC(O)CC2)c2ncnc(N)c12 (stereo not drawn)	cell-free assay	–	–	10 µM	remaining signal	85%
COc1ccc(COc2ccc(Cc3cnc(N)nc3N)cc2OC)cc1	cell-free assay	–	–	0.5 µM	remaining signal	100%
COc1cc2ncnc(Nc3ccc(Oc4ccccc4)c(C)c3C)c2cc1OC	enzyme activity	inhibitor	–	1 µM	inhibition	12%
O=C(Nc1ccc(Oc2ccc(F)cc2)cc1)N1CCc2ncccc2[C@H]1c1ccc(F)cc1	cell-free assay	–	competition with immobilised ligand	1 µM	remaining binding	100%
CC(C)c1ccc(NC(=O)c2cccs2)c(-c2nc3ccccc3[nH]c2=O)c1	enzyme activity	inhibitor	–	1 µM	activity vs control	108%
Cc1cnc(NC2CCOCC2)nc1-n1cnc(C(=O)NC(CN)c2cc(F)cc(Cl)c2)c1 (stereo not drawn)	enzyme activity	inhibitor	radiometric	1 µM	remaining activity	87%
CC(C)(C)c1nc2c(s1)c1nc(N)ncc1c1ccc(NS(=O)(=O)c3c(F)cccc3F)c(F)c12	enzyme activity	inhibitor	radiometric	1 µM	remaining activity	83%
O=c1cc(-c2cccc3c2Sc2ccccc2S3)oc(N2CCOCC2)c1	enzyme activity	inhibitor	–	0.5 µM	remaining activity	106%
Cc1ccc(-n2nc(C(C)(C)C)cc2NC(=O)Nc2ccc(OCCN3CCOCC3)c3ccccc23)cc1	enzyme activity	inhibitor	–	10 µM	inhibition	22%
